Data as given in ChEMBL document CHEMBL4033790, “Design and Synthesis of Novel Deuterated Ligands Functionally Selective for the γ-Aminobutyric Acid Type A Receptor (GABAAR) α6 Subtype with Improved Metabolic Stability and Enhanced Bioavailability” (J Med Chem, 2018).

Assays:
[1] = Metabolic stability in human liver microsomes assessed as parent compound remaining at 10 uM after 60 mins by LC-MS analysis; type: ADME, microsome; conditions: read-out: Stability
How it was run: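 The 60 min samples of the microsomal incubation (10 μM compound, human or mouse liver microsomes at 0.5 mg/mL, NADPH regenerating system, 37 °C) were analysed by LC-MS. Detection used SIM mode with dual ESI/APCI ionization, calibrated to the retention times and masses of the parent and its O-demethylated metabolites. Peak intensities were measured.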

Mus musculus [2] = assay: Neurotoxicity in Swiss Webster mouse assessed as induction of motor impairment at 40 mg/kg administered via oral gavage measured after 10 to 60 mins by rotarod method; type: toxicity, organism-based; conditions: in vivo
How it was run: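 Female mice were given a single oral gavage dose of 40 mg/kg, either in 50% PBS/40% propylene glycol/10% DMSO or, for poorly soluble compounds, in 2% polyethylene glycol plus 2.5% hydroxymethyl cellulose. Rotarod performance was tested 10, 30 and 60 min after dosing, with diazepam 5 mg/kg as positive control.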

[3] = Cmax in Wistar rat plasma at 10 mg/kg, ip administered as single dose measured at 5 to 720 mins post dose by HPLC-MS/MS analysis; type: ADME, organism-based; design: dose 10 mg/kg, route intraperitoneal
How it was run: (§1)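 Male Wistar rats (250-350 g) given a single 10 mg/kg i.p. dose of a 5 mg/ml suspension in 85% distilled water, 14% propylene glycol, 1% Tween 80. Three rats per time point (5, 20, 60, 180, 720 min). Blood and brain were collected after sacrifice. Drug was recovered by solid phase extraction and quantified by HPLC-MS/MS.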

[4] = Tmax in Wistar rat plasma at 10 mg/kg, ip administered as single dose by HPLC-MS/MS analysis; type: ADME, organism-based
How it was run: (§2)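 Male Wistar rats (250–350 g) received a single i.p. dose of 10 mg/kg as a 5 mg/ml suspension in 85% water, 14% propylene glycol and 1% Tween 80. Three rats per time point were sacrificed at 5, 20, 60, 180 and 720 min for plasma and brain. Samples were cleaned up by solid-phase extraction and quantified by HPLC-MS/MS.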

[5] = AUC (0 to 12 hrs) in Wistar rat plasma at 10 mg/kg, ip administered as single dose by HPLC-MS/MS analysis; type: ADME, organism-based; design: time < 12 hr, dose 10 mg/kg, route intraperitoneal
[6] = Cmax in Wistar rat brain at 10 mg/kg, ip administered as single dose measured at 5 to 720 mins post dose by HPLC-MS/MS analysis; type: ADME, organism-based; design: dose 10 mg/kg, route intraperitoneal; how it was run: as §1
[7] = Tmax in Wistar rat brain at 10 mg/kg, ip administered as single dose by HPLC-MS/MS analysis; type: ADME, organism-based; how it was run: as §2
Brain [8] = assay: AUC (0 to 12 hrs) in Wistar rat brain at 10 mg/kg, ip administered as single dose by HPLC-MS/MS analysis; type: ADME, organism-based; design: dose 10 mg/kg, time < 12 hr, route intraperitoneal; conditions: in vivo
[9] = Terminal elimination half-life in Wistar rat brain at 10 mg/kg, ip administered as single dose by HPLC-MS/MS analysis; type: ADME, organism-based; conditions: read-out: beta t1/2 (converted); how it was run: as §2
[10] = Cmax in Wistar rat plasma at 2 mg/kg administered as single dose via oral gavage measured at 5 to 1440 mins post dose by HPLC-MS/MS analysis; type: ADME, organism-based; design: dose 2 mg/kg, route oral
How it was run: (§3)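 Absolute oral bioavailability study in Wistar rats: single 2 mg/kg dose by oral gavage or IV, using nanoemulsion formulations. Three rats per time point (5, 30, 120, 480, 1440 min). Plasma and brain were extracted by solid phase extraction and levels measured by HPLC-MS/MS. Bioavailability was calculated from plasma AUC for the two routes.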

[11] = Tmax in Wistar rat plasma at 2 mg/kg administered as single dose via oral gavage by HPLC-MS/MS analysis; type: ADME, organism-based
How it was run: (§4)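 Male Wistar rats (250–350 g) received a single 2 mg/kg dose, by oral gavage or IV, from nanoemulsion formulations. Three rats per time point were sampled for plasma and brain at 5, 30, 120, 480 and 1440 min. Compound levels were measured by HPLC-MS/MS after solid-phase extraction; oral bioavailability was derived from plasma AUCs for the two routes.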

[12] = AUC (0 to 24 hrs) in Wistar rat plasma at 2 mg/kg administered as single dose via oral gavage by HPLC-MS/MS analysis; type: ADME, organism-based; design: dose 2 mg/kg, time < 24 hr, route oral
[13] = Terminal elimination half-life in Wistar rat plasma at 2 mg/kg administered as single dose via oral gavage by HPLC-MS/MS analysis; type: ADME, organism-based; conditions: read-out: beta t1/2 (converted); how it was run: as §4
[14] = Cmax in Wistar rat plasma at 2 mg/kg, iv administered as single dose measured at 5 to 1440 mins post dose by HPLC-MS/MS analysis; type: ADME, organism-based; design: dose 2 mg/kg, route intravenous; how it was run: as §3
[15] = Tmax in Wistar rat plasma at 2 mg/kg, iv administered as single dose by HPLC-MS/MS analysis; type: ADME, organism-based; how it was run: as §4
[16] = Cmax in Wistar rat brain at 2 mg/kg administered as single dose via oral gavage measured at 5 to 1440 mins post dose by HPLC-MS/MS analysis; type: ADME, organism-based; design: dose 2 mg/kg, route oral
How it was run: (§5)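 Male Wistar rats (250-350 g) received a single 2 mg/kg dose, nanoemulsion formulation, by oral gavage or IV. Three rats per time point (5, 30, 120, 480, 1440 min); plasma and brain collected. Compound extracted by solid-phase extraction and quantified by HPLC-MS/MS. Absolute oral bioavailability was calculated from plasma AUC after the two routes.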

[17] = Tmax in Wistar rat brain at 2 mg/kg administered as single dose via oral gavage by HPLC-MS/MS analysis; type: ADME, organism-based; how it was run: as §4
Brain [18] = assay: AUC (0 to 24 hrs) in Wistar rat brain at 2 mg/kg administered as single dose via oral gavage by HPLC-MS/MS analysis; type: ADME, organism-based; design: time < 24 hr, dose 2 mg/kg, route oral; conditions: in vivo
[19] = Terminal elimination half-life in Wistar rat brain at 2 mg/kg administered as single dose via oral gavage by HPLC-MS/MS analysis; type: ADME, organism-based; conditions: read-out: beta t1/2 (converted); how it was run: as §4
[20] = Cmax in Wistar rat brain at 2 mg/kg, iv administered as single dose measured at 5 to 1440 mins post dose by HPLC-MS/MS analysis; type: ADME, organism-based; design: dose 2 mg/kg, route intravenous; how it was run: as §3
[21] = Tmax in Wistar rat brain at 2 mg/kg, iv administered as single dose by HPLC-MS/MS analysis; type: ADME, organism-based; how it was run: as §4
[22] = Terminal elimination half-life in Wistar rat brain at 2 mg/kg, iv administered as single dose by HPLC-MS/MS analysis; type: ADME, organism-based; conditions: read-out: beta t1/2 (converted); how it was run: as §5
[23] = Ratio of brain AUC (0 to t) to plasma AUC (0 to t), Kp of the compound in Wistar rat at 10 mg/kg, ip administered as single dose by HPLC-MS/MS analysis; type: ADME, organism-based
Rattus norvegicus = assay: Hyperlocomotor activity in Wistar rat assessed as total distance travelled at 3 to 10 mg/kg, ip after 60 mins; type: ADME, organism-based; conditions: in vivo, 1 h
Mus musculus [24] = assay: Hyperlocomotor activity in C57BL/6 mouse assessed as total distance travelled at 3 to 10 mg/kg, ip after 60 mins; type: ADME, organism-based; conditions: in vivo, 1 h
[25] = Oral bioavailability in Wistar rat plasma at 2 mg/kg administered as single dose via gavage by HPLC-MS/MS analysis; type: ADME, organism-based; how it was run: as §5
Brain [26] = assay: Oral bioavailability in Wistar rat brain at 2 mg/kg administered as single dose via gavage by HPLC-MS/MS analysis; type: ADME, organism-based; conditions: in vivo; how it was run: as §5
[27] = biological target: Voltage-gated inwardly rectifying potassium channel KCNH2 (Homo sapiens, UniProt Q12809); assay: Displacement of [3H]-dofetilide from human ERG expressed in HEK cell membranes at >10 uM after 60 to 90 mins by scintillation counting
Chain of Voltage-gated inwardly rectifying potassium channel KCNH2 (Q12809 whole entry): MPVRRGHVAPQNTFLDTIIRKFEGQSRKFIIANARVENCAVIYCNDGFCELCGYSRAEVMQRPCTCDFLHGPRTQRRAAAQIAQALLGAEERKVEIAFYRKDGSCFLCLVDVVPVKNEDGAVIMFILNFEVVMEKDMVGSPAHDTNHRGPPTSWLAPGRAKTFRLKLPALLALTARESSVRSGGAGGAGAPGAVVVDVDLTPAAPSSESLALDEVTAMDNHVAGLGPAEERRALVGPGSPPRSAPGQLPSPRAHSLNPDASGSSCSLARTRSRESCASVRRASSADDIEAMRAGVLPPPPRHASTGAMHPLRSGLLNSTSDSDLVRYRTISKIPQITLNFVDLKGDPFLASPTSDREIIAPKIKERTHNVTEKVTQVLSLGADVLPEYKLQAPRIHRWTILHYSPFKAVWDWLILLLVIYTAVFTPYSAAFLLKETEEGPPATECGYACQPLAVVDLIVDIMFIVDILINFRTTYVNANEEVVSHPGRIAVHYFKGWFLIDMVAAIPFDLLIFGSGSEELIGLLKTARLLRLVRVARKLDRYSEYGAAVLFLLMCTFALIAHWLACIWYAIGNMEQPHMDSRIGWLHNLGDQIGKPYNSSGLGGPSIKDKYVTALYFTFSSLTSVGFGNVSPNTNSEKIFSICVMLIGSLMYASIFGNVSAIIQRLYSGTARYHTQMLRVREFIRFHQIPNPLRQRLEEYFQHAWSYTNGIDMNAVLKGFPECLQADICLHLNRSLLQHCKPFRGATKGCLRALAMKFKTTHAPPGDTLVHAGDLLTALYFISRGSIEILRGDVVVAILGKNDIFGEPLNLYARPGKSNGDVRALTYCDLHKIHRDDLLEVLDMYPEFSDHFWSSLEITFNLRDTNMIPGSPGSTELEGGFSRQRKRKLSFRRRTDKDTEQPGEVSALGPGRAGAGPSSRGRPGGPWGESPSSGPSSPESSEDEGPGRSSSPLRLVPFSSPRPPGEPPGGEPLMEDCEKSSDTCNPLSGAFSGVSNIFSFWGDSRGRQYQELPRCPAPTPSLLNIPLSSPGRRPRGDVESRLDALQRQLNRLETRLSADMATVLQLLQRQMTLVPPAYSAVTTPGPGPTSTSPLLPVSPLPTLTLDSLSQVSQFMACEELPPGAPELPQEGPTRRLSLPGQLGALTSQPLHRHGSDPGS

SMILES | remaining at 1 h, 10 µM [1] [%] | Activity (Mus musculus [2]) | Cmax [3] [ng/mL] | Tmax [4] [h] | AUC(0-t) at 12 h [5] [ng·h/mL] | Cmax [6] [ng/g] | Tmax [7] [h] | AUC (Brain [8]) [ng·h/g] | half-life [9] [h] | Cmax [10] [ng/mL] | Tmax [11] [h] | AUC(0-t) at 24 h [12] [ng·h/mL] | half-life [13] [h] | Cmax [14] [ng/mL] | Tmax [15] [h] | Cmax [16] [ng/g] | Tmax [17] [h] | AUC (Brain [18]) [ng·h/g] | half-life [19] [h] | Cmax [20] [ng/g] | further results
COc1ccc(-n2nc3c4ccc(OC)cc4[nH]cc-3c2=O)cc1 | 86.1 | Non-Toxic | 5050 | 1 | 28800 | 352 | 2.33 | 2177.98 | 1.96 | 173 | 2 | 1270 | 9 | 597 | 0 | 67.3 | 1.5 | 708.21 | 12.7 | 84.5 | Tmax [21]: 0.86 h; half-life [22]: 10.9 h; Kp [23]: 0.08; Activity (Rattus norvegicus): Toxic; Activity (Mus musculus [24]): Toxic; bioavailability [25]: 66.9%; F (Brain [26]): 82.6%; inhibition (INH) [27]: Not Active
[2H]C([2H])([2H])Oc1ccc(-n2nc3c4ccc(OC)cc4[nH]cc-3c2=O)cc1 | 91.7 | Non-Toxic | 4430 | 1.67 | 24200 | 587 | 2.33 | 3350.72 | 2.28 | 222 | 5.5 | 3000 | 1.4 | 728 | 0 | 67.3 | 3.5 | 513.12 | 4.2 | 71.9 | Tmax [21]: 1.36 h; half-life [22]: 4.34 h; Kp [23]: 0.13; Activity (Rattus norvegicus): Toxic; Activity (Mus musculus [24]): Toxic; bioavailability [25]: 100%; F (Brain [26]): 89.5%; inhibition (INH) [27]: Not Active
